Measured values taken from ChEMBL document CHEMBL1141208, “Synthesis and biological evaluation of methoxylated analogs of the newer generation taxoids IDN5109 and IDN5390” (Bioorg Med Chem Lett, 2005).

Columns and labels:
MCF7 = assay: Cytotoxic potency in MCF7 human mammary carcinoma cell line after 72 hr exposure by SRB test; assay type: functional, cell-based; details: MCF7, 72 h
How it was run: (§1)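 Monolayers grown in RPMI-1640 with 5% FCS, 5% NuSerum IV, 20 mM Hepes, 2 mM L-glutamine, 37 °C, 5% CO2. 800–1500 cells/well attached 15–18 h, then given 10 concentrations over a 5-log range (DMSO stock diluted in RPMI/10 mM Hepes) for 72 h. Cells TCA-fixed, sulforhodamine B stained, OD 570 nm. IC50 from Sigmoid-Emax nonlinear regression; means of ≥3 independent experiments ± SE.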

MCF7-DOX = assay: Cytotoxic potency in doxorubicin resistant MCF7 cell line after 72 hr exposure by SRB test; assay type: functional, cell-based; details: Homo sapiens; how it was run: as §1
[1] = Resistance index (IC50 of MCF7 resistant cell line/IC50 of MCF7 sensitive cell line); assay type: functional, Homo sapiens

Structure (SMILES) | IC50 (MCF7) | IC50 (MCF7-DOX) | Ratio IC50 [1]
CC(=O)O[C@@]1([C@@H]2/C(C)=C(/O)C(=O)C3=C(C)[C@@H](OC(=O)[C@H](O)[C@H](CC(C)C)NC(=O)OC(C)(C)C)C[C@@](O)([C@H]2OC(=O)c2ccccc2)C3(C)C)CO[C@@H]1CCO | 11.2 nM | 1040 nM | 93
COc1cccc(C(=O)O[C@H]2[C@H]([C@]3(OC(C)=O)CO[C@@H]3CCO)/C(C)=C(/O)C(=O)C3=C(C)[C@@H](OC(=O)[C@H](O)[C@H](CC(C)C)NC(=O)OC(C)(C)C)[C@@H]4OC(=O)O[C@]42C3(C)C)c1 | 0.5 nM | 120 nM | 240
COc1cccc(C(=O)O[C@H]2[C@@H]3[C@]4(OC(C)=O)CO[C@@H]4C[C@H](O)[C@@]3(C)C(=O)[C@H](OC(C)=O)C3=C(C)[C@@H](OC(=O)[C@H](O)[C@H](CC(C)C)NC(=O)OC(C)(C)C)[C@@H]4OC(=O)O[C@]42C3(C)C)c1 | 0.24 nM | 4 nM | 17
CC(=O)O[C@H]1C(=O)[C@@]2(C)[C@H]([C@H](OC(=O)c3ccccc3)[C@]34OC(=O)O[C@H]3[C@H](OC(=O)[C@H](O)[C@H](CC(C)C)NC(=O)OC(C)(C)C)C(C)=C1C4(C)C)[C@]1(OC(C)=O)CO[C@@H]1C[C@@H]2O [ORTATAXEL] | 1.6 nM | 32 nM | 20
CC(=O)O[C@H]1C(=O)[C@@]2(C)[C@H]([C@H](OC(=O)c3ccccc3)[C@]3(O)C[C@H](OC(=O)[C@H](O)[C@@H](NC(=O)c4ccccc4)c4ccccc4)C(C)=C1C3(C)C)[C@]1(OC(C)=O)CO[C@@H]1C[C@@H]2O [PACLITAXEL] | 0.6 nM | 585 nM | 975
